Laboratory results: ChEMBL document CHEMBL1240328, “Selective compounds define Hsp90 as a major inhibitor of apoptosis in small-cell lung cancer” (Nat Chem Biol, 2007)
Active and inactive are the calls of the source. The rule behind the calls is not given here.

What was measured:
SK-BR-3 [1] = assay: Inhibition of HSP70-mediated antiapoptotic activity in human SKBR3 cells assessed as induction of cell growth arrest after 72 hrs by propidium iodide staining-based flow cytometry
[2] = target: Heat shock protein HSP 90-beta (Homo sapiens) (UniProt P08238); assay: Inhibition of HSP90-mediated antiapoptotic activity in human NCI-H526 cells assessed as increase in caspase-3 activity at 10 uM after 24 hrs by Western blot analysis; type: cell-based
Heat shock protein HSP 90-beta (Homo sapiens), sequence (P08238 whole entry): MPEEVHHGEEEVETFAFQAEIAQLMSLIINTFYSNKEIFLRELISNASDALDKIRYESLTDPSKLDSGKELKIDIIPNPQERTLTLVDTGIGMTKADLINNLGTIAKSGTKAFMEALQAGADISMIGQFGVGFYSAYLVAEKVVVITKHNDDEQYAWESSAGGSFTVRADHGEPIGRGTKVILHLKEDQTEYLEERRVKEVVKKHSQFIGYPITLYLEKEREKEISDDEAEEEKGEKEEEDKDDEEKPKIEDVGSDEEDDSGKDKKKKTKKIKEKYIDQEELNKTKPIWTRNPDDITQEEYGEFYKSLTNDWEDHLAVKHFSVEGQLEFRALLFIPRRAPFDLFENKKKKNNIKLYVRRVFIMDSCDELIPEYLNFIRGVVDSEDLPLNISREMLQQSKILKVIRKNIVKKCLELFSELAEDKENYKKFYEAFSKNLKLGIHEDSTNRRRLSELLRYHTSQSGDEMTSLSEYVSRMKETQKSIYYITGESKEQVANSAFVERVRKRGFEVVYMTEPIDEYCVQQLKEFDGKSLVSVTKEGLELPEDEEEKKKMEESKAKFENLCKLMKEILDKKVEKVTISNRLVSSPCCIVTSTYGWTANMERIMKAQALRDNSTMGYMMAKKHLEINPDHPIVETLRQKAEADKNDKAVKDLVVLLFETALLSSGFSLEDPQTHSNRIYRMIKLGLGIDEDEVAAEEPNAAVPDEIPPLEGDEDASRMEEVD

[3] = target: Heat shock protein HSP 90-beta (Homo sapiens) (UniProt P08238); assay: Inhibition of HSP90-mediated antiapoptotic activity in human NCI-H187 cells assessed as mitochondrial membrane depolarization at 5 uM after 72 hrs by JC-1 staining-based flow cytometry; type: cell-based
Outline: (§1)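 SCLC cells treated for 72 h with graded doses. Mitochondrial membrane potential read by flow cytometry after JC-1 staining, with green-only emission indicating depolarization. Sub-G1 DNA content read after propidium iodide staining. CCCP used as positive control. n = 3 repeat experiments.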

[4] = target: Heat shock protein HSP 90-beta (Homo sapiens) (UniProt P08238); assay: Effect on HSP90-mediated survivin expression in human NCI-H526 cells at 25 uM after 24 hrs by Western blot analysis; type: cell-based
Outline: (§2)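 NCI-H526 cells were exposed for 24 h to drug or DMSO vehicle. Lysates were made in 50 mM Tris pH 7.4, 150 mM NaCl, 1% NP-40 and quantified by BCA. Western blot used 20–100 µg protein per lane, with β-actin as loading control.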

[5] = target: Heat shock protein HSP 90-beta (Homo sapiens) (UniProt P08238); assay: Inhibition of HSP90-mediated antiapoptotic activity in human SKBR3 cells assessed as induction of cell growth arrest at 100 uM after 24 hrs by propidium iodide staining-based flow cytometry; conditions: SK-BR-3
[6] = target: Heat shock protein HSP 90-beta (Homo sapiens) (UniProt P08238); assay: Inhibition of HSP90-mediated antiapoptotic activity in human NCI-H187 cells assessed as subG1 accumulation at 25 uM after 72 hrs by propidium iodide staining-based flow cytometry; type: cell-based; outline: as §1
[7] = target: Heat shock protein HSP 90-beta (Homo sapiens) (UniProt P08238); assay: Inhibition of HSP90-mediated antiapoptotic activity in human NCI-N417 cells assessed as subG1 accumulation at 25 uM after 72 hrs by propidium iodide staining-based flow cytometry; type: cell-based; conditions: NCI-H417
Outline: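 Asynchronously growing cells were treated with compound, stained with propidium iodide and analysed by flow cytometry. The read-out was the percentage of cells with sub-G1 DNA content.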

[8] = target: Heat shock protein HSP 90-beta (Homo sapiens) (UniProt P08238); assay: Inhibition of HSP90-mediated antiapoptotic activity in human MCF7 cells assessed as induction of cell growth arrest at 50 uM after 24 hrs by propidium iodide staining-based flow cytometry
[9] = target: Heat shock protein HSP 90-beta (Homo sapiens) (UniProt P08238); assay: Inhibition of HSP90-mediated antiapoptotic activity in human NCI-H526 cells assessed as subG1 accumulation at 5 uM after 72 hrs by propidium iodide staining-based flow cytometry; type: cell-based; outline: as §1
[10] = target: Heat shock protein HSP 90-beta (Homo sapiens) (UniProt P08238); assay: Effect on HSP90-mediated Bcl-2 expression in human NCI-H526 cells at 25 uM after 24 hrs by Western blot analysis; type: cell-based; outline: as §2
[11] = target: Heat shock protein HSP 90-beta (Homo sapiens) (UniProt P08238); assay: Inhibition of HSP90-mediated antiapoptotic activity in human NCI-N417 cells assessed as mitochondrial membrane depolarization at 5 uM after 96 hrs by JC-1 staining-based flow cytometry; type: cell-based; conditions: NCI-H417
Outline: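 Mitochondrial membrane potential was measured by JC-1 staining and flow cytometry. Depolarization was scored as a shift to cells emitting only green fluorescence. The mitochondrial uncoupler CCCP served as positive control.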

[12] = target: Heat shock protein HSP 90-beta (Homo sapiens) (UniProt P08238); assay: Inhibition of HSP90-mediated antiapoptotic activity in human SKBR3 cells assessed as induction of caspase-9 cleavage at 20 uM after 24 hrs by Western blot analysis; type: cell-based; conditions: SK-BR-3
Outline: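 SKBr3 cells at 60–70% confluence were exposed to drug or DMSO vehicle. Lysis was in 50 mM Tris pH 7.4, 150 mM NaCl, 1% NP-40, with protein measured by BCA. Lysates of 20–100 µg were run on SDS-PAGE, blotted to nitrocellulose, probed with primary antibodies and detected with a peroxidase-conjugated secondary (1:5,000). Loading was checked with β-actin or PI(3)K p85.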

SK-BR-3 [13] = assay: Inhibition of HSP70-mediated antiapoptotic activity in human SKBR3 cells assessed as release of Apaf-1 from chaperon complex after 24 hrs by Western blot analysis; type: cell-based
Outline: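 SKBr3 cells were treated for 24 h. Lysates were probed by western blot for caspase-3 and PARP cleavage. Apaf-1 complexes were pulled down with Apaf-1 antibody (with control IgG) and immunoblotted.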

[14] = target: Heat shock protein HSP 90-beta (Homo sapiens) (UniProt P08238); assay: Inhibition of HSP90-mediated antiapoptotic activity in human NCI-H187 cells assessed as subG1 accumulation at 2.5 uM after 72 hrs by propidium iodide staining-based flow cytometry; type: cell-based; outline: as §1
[15] = target: Heat shock protein HSP 90-beta (Homo sapiens) (UniProt P08238); assay: Inhibition of HSP90-mediated antiapoptotic activity in human NCI-H526 cells assessed as induction of PARP cleavage at 10 uM after 72 hrs by fluorescence assay in presence of caspase-9 inhibitor Z-LEHD-FMK; type: cell-based

Structure (SMILES): O=CN1CC/C(=C/c2ccc3c(c2)OCO3)C1=O
- inhibition (SK-BR-3 [1]): Active
- Activity [2]: inactive
- Activity [3]: inactive
- Activity [4]: inactive
- Activity [5]: Active
- Activity [6]: inactive
- Activity [7]: inactive
- Activity [8]: inactive
- Activity [9]: inactive
- Activity [10]: inactive
- Activity [11]: inactive
- Activity [12]: inactive
- inhibition (SK-BR-3 [13]): inactive
- Activity [14]: inactive
- Activity [15]: inactive
